The values below come from ChEMBL document CHEMBL1134494, “2-Amino-6-arylsulfonylbenzonitriles as non-nucleoside reverse transcriptase inhibitors of HIV-1” (J Med Chem, 2001).

A value given as a limit tells only on which side of the number the result lay.

Test [1] deals with Human immunodeficiency virus 1. Put plainly: Antiviral activity against HIV-1 infected human MT-4 cells. The settings on record: Human immunodeficiency virus 1, MT4. The class given is functional, organism-based. The method, boiled down:
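HTLV-1-transformed MT4 cells were infected with HIV-1 strain 3B at 100× the amount giving a 50% drop in cell growth. They were cultured 5 days with a range of compound concentrations. IC50 is the concentration restoring 50% of infected-cell growth (cytopathic effect) relative to uninfected MT4 controls.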

The subject of test [2] is MT4. Description: Cell culture cytotoxicity against MT-4 cells. The class given is functional, cell-based. The settings on record: Homo sapiens. In a few lines:
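MT4 cells were exposed to compound in parallel with the 5-day HIV-1 strain 3B cytopathic-effect assay. Compound-induced cytotoxicity is reported as the cell culture cytotoxicity IC50 (CCIC50).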

Test [3] has as its target Human immunodeficiency virus type 1 reverse transcriptase (Human immunodeficiency virus 1, UniProt Q72547). Put plainly: Inhibitory activity against HIV-1 reverse transcriptase. The method, boiled down: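 Recombinant HIV RT at 1 nM was combined with 40 nM Eu-chelate-labeled biotinylated DNA primer/RNA template and 100 nM Cy5-dUTP. Reactions were started with enzyme.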

As to `CCCCNc1cccc(S(=O)(=O)c2cc(C)cc(C)c2)c1C#N`, the half-inhibitory concentration (IC50) was more than 12 µM in test [1] and more than 200 µM in test [2].
For the compound `N#Cc1ccccc1Sc1cccc(N)c1C#N`, the 50% inhibitory concentration (IC50) in test [1] is more than 6.4 µM; in test [2] it was 42 µM; in test [3] it was 9.1 µM.
Regarding `Nc1cccc(S(=O)(=O)c2ccccc2)c1`, the half-inhibitory concentration (IC50) in test [1] and in test [2] was more than 50 µM throughout.
As for `N#Cc1c(N)cccc1S(=O)(=O)c1ccc(Cl)cc1`, the IC50 was 3 µM in test [1] and more than 5 µM in test [2].
Consider `N#Cc1c(N)cccc1Sc1cccc(Br)c1`, for which the IC50 in test [1] is 5.1 µM; in test [2], 53 µM; in test [3], 15 µM.
For `N#Cc1ccc(S(=O)(=O)c2cccc(N)c2C#N)cc1`, in that order: 80 µM, more than 200 µM and more than 18 µM.
For the compound `N#Cc1c(N)cccc1[S+]([O-])c1cccc(Br)c1` (stereo unspecified), the results for the IC50 in test [1] and in test [3] were 0.08 µM and 4.8 µM, respectively.
Take `Cc1cc(Cl)cc([S+]([O-])c2cccc(N)c2C#N)c1` (stereo unspecified): the IC50 in test [1] is 0.32 µM; in test [2], more than 200 µM; in test [3] it was 0.52 µM.
For the compound `O=[N+]([O-])c1ccccc1S(=O)(=O)c1ccccc1`, the half-inhibitory concentration (IC50) in test [1] stood at 2.2 µM; in test [3], 16 µM.
Consider `N#Cc1c(N)cccc1Sc1ccccc1Cl`, for which the 50% inhibitory concentration (IC50) in test [1] stood at 4.1 µM; in test [2] it was 33 µM; in test [3], 7.2 µM.
For `N#Cc1ccccc1S(=O)(=O)c1cccc(N)c1C#N`, in that order: 5.4 µM, more than 200 µM and 6 µM.
For `COc1cccc([S+]([O-])c2cccc(N)c2C#N)c1` (stereo unspecified), in that order: 16 µM, more than 80 µM and 19 µM.
Taken in the same sequence, the figures for `N#Cc1c(N)cccc1S(=O)(=O)c1ccccc1Br` were 5 µM, 40 µM and 12 µM.
As to `Cc1ccccc1[S+]([O-])c1cccc(N)c1C#N` (stereo unspecified), the half-inhibitory concentration (IC50) in test [1] was 93 µM; in test [2] it was more than 200 µM; in test [3], more than 21 µM.
Taken in the same sequence, the figures for `N#Cc1c(N)cccc1Sc1ccccc1Br` were 30 µM, 41 µM and more than 21 µM.
For `COc1ccccc1Sc1cccc(N)c1C#N`, in that order: 4.3 µM, more than 200 µM and 2.7 µM.
Taken in the same sequence, the figures for `N#Cc1cccc(S(=O)(=O)c2cccc(N)c2C#N)c1` were 2.4 µM, more than 200 µM and 1.8 µM.
Turning to `N#Cc1ccc([S+]([O-])c2cccc(N)c2C#N)cc1` (stereo unspecified), the 50% inhibitory concentration (IC50) in test [1] is more than 200 µM; in test [2], more than 200 µM; in test [3], more than 23 µM.
For `COc1cccc(S(=O)(=O)c2cccc(N)c2C#N)c1`, the IC50 in test [1] is 0.9 µM; in test [2], more than 200 µM; in test [3] it was 0.6 µM.
Taken in the same sequence, the figures for `N#Cc1c(N)cccc1[S+]([O-])c1ccc(Br)cc1` (stereo unspecified) were 20.2 µM, more than 200 µM and more than 21 µM.
Taken in the same sequence, the figures for `Cc1cc(C)cc(Sc2cccc(N)c2C#N)c1` were 0.43 µM, more than 2 µM and 1.1 µM.
For `N#Cc1c(N)cccc1Sc1cccc(N)c1`, in that order: 31.5 µM, 168 µM and more than 23 µM.
For the compound `Cc1ccc(S(=O)(=O)c2cccc(N)c2C#N)cc1`, the IC50 in test [1] is 9.5 µM; in test [2], more than 200 µM; in test [3], 7.3 µM.
As to `COc1cc([S+]([O-])c2cccc(N)c2C#N)cc(C(F)(F)F)c1` (stereo unspecified), the results for the IC50 in test [1], in test [2] and in test [3] were 2.07 µM, 108 µM and 0.9 µM, respectively.
For `N#Cc1ccccc1[S+]([O-])c1cccc(N)c1C#N` (stereo unspecified), in that order: 3.9 µM, more than 200 µM and 9.9 µM.
`CCCOc1cc(C)cc(S(=O)(=O)c2cccc(N)c2C#N)c1`: the 50% inhibitory concentration (IC50) in test [1] was 0.06 µM; in test [2] it was 11 µM.
As to `N#Cc1c(N)cccc1[S+]([O-])c1cc(Cl)ccc1Cl` (stereo unspecified), the IC50 in test [1] was 9.85 µM; in test [2] it was more than 200 µM; in test [3] it was 6.2 µM.
In the case of `N#Cc1c(N)cccc1S(=O)(=O)c1cc(Cl)ccc1Cl`, the half-maximal inhibitory concentration (IC50) is 0.3 µM in test [1], more than 200 µM in test [2] and 0.3 µM in test [3].
On to `Cc1ccccc1S(=O)(=O)c1cccc(N)c1C#N`, for which the results for the IC50 in test [1], in test [2] and in test [3] were 2.3 µM, more than 200 µM and 4.5 µM, respectively.
`N#Cc1c(N)cccc1S(=O)(=O)c1cccc(F)c1`: the IC50 in test [1] was 3 µM; in test [2], more than 200 µM.
For `Cc1cc(C)cc([S+]([O-])c2cccc(N)c2C#N)c1` (stereo unspecified), the IC50 in test [1] turned out to be 0.34 µM; in test [2] it was 200 µM; in test [3], 0.5 µM.
For `COc1cccc(Sc2cccc(N)c2C#N)c1`, in that order: 6 µM, more than 200 µM and 1.5 µM.
Take `N#Cc1c(N)cccc1[S+]([O-])c1cccc(C(F)(F)F)c1` (stereo unspecified): the values for the IC50 in test [1], in test [2] and in test [3] were 40 µM, 125 µM and more than 22 µM, respectively.
For `N#Cc1c(N)cccc1S(=O)(=O)c1cccc(C(F)(F)F)c1`, in that order: 3.5 µM, 197 µM and 5.3 µM.
Taken in the same sequence, the figures for `N#Cc1c(N)cccc1S(=O)(=O)c1ccc2ccccc2c1` were 0.05 µM, more than 200 µM and 0.03 µM.
Taken in the same sequence, the figures for `Cc1cccc(S(=O)(=O)c2cccc(N)c2C#N)c1` were 0.4 µM, 179 µM and 0.2 µM.
Take `N#Cc1c(N)cccc1Sc1cccc(Cl)c1`: the IC50 in test [1] came out at 7.4 µM; in test [2], 53 µM; in test [3] it was 16 µM.
Consider `COc1cc(C)cc(Sc2cccc(N)c2C#N)c1`, for which the results for the half-inhibitory concentration (IC50) in test [1], in test [2] and in test [3] were 2 µM, 10 µM and 0.14 µM, respectively.
Taken in the same sequence, the figures for `COc1ccccc1[S+]([O-])c1cccc(N)c1C#N` (stereo unspecified) were 4.8 µM, more than 200 µM and 12 µM.
With `CCOc1cc(C)cc(S(=O)(=O)c2cccc(N)c2C#N)c1`, the IC50 in test [1] amounted to 0.06 µM; in test [2], 9 µM.
Regarding `N#Cc1c(N)cccc1Sc1cc(Cl)ccc1Cl`, the figures for the IC50 in test [1], in test [2] and in test [3] were more than 0.8 µM, 4.3 µM and 3.5 µM, respectively.
Regarding `Cc1cc(Cl)cc(Sc2cccc(N)c2C#N)c1`, the figures for the half-maximal inhibitory concentration (IC50) in test [1], in test [2] and in test [3] were 1.76 µM, 16 µM and 1.7 µM, respectively.
Taken in the same sequence, the figures for `Cc1ccc(Sc2cccc(N)c2C#N)cc1` were 115 µM, more than 200 µM and 5.7 µM.
As for `O=[N+]([O-])c1ccccc1S(=O)(=O)c1ccccc1[N+](=O)[O-]`, the half-inhibitory concentration (IC50) in test [3] came out at 14 µM.
With `CCCCOc1cc(C)cc(S(=O)(=O)c2cccc(N)c2C#N)c1`, the half-maximal inhibitory concentration (IC50) in test [1] was 0.6 µM; in test [2], more than 2 µM; in test [3], 0.4 µM.
For `Cc1cc(C)cc(S(=O)(=O)c2cccc(NC3CCCCC3)c2C#N)c1`, the IC50 in test [1] and in test [2] was more than 200 µM in each case.
On to `Cc1cc(C)cc(S(=O)(=O)c2cccc(F)c2C#N)c1`, for which the IC50 was 1.5 µM in test [1] and more than 200 µM in test [2].
For `N#Cc1c(F)cccc1S(=O)(=O)c1cc(Cl)cc(Cl)c1`, in that order: 42 µM and 188 µM.
Regarding `COc1cc(Sc2cccc(N)c2C#N)cc(C(F)(F)F)c1`, the values for the IC50 in test [1], in test [2] and in test [3] were 5.1 µM, 9 µM and 13 µM, respectively.
`Cc1cc(O)cc(S(=O)(=O)c2cccc(N)c2C#N)c1`: the IC50 in test [1] came out at 0.43 µM; in test [2] it was 167 µM.
For the compound `Cc1cccc([S+]([O-])c2cccc(N)c2C#N)c1` (stereo unspecified), the half-inhibitory concentration (IC50) in test [1] was 29.2 µM; in test [2], more than 200 µM; in test [3], 10 µM.
Take `COc1cc(C)cc(S(=O)(=O)c2cccc(F)c2C#N)c1`: the IC50 is 51 µM in test [1] and 8 µM in test [2].
Regarding `N#Cc1c(N)cccc1Sc1cccc(C(F)(F)F)c1`, the concentration for half-maximal inhibition (IC50) in test [1] was determined as 12.8 µM; in test [2] it was 34 µM; in test [3] it was 7.1 µM.
For `N#Cc1ccc(Sc2cccc(N)c2C#N)cc1`, in that order: 43.8 µM, more than 200 µM and more than 19 µM.
For `COc1ccc([S+]([O-])c2cccc(N)c2C#N)cc1` (stereo unspecified), in that order: more than 200 µM, more than 200 µM and more than 20 µM.
For `N#Cc1c(N)cccc1S(=O)(=O)c1cccc(Br)c1`, in that order: 0.54 µM, more than 200 µM and 0.2 µM.
In the case of `N#Cc1c(N)cccc1Sc1ccc(Cl)cc1`, the IC50 is more than 32 µM in test [1], 113 µM in test [2] and 12 µM in test [3].
Taken in the same sequence, the figures for `N#Cc1c(N)cccc1S(=O)(=O)c1ccccc1` were 2 µM, more than 5 µM and 6.9 µM.
For the compound `N#Cc1c(N)cccc1S(=O)(=O)c1ccc(Br)cc1`, the IC50 is 20 µM in test [1], more than 200 µM in test [2] and more than 14 µM in test [3].
For `COc1ccc(S(=O)(=O)c2cccc(N)c2C#N)cc1`, in that order: 25 µM, more than 200 µM and 13 µM.
For `COc1ccccc1S(=O)(=O)c1cccc(N)c1C#N`, in that order: 0.6 µM, 146 µM and 1.4 µM.
Taken in the same sequence, the figures for `N#Cc1cccc(Sc2cccc(N)c2C#N)c1` were 1.73 µM, 80 µM and 1.1 µM.
